Many of the other results were omitted from the sample, so hits are more common in it than they were.
Dyrk1A ADPGlo: inhibitors of rat Dyrk1A kinase | Q63470 | ADP-Glo luminescence, NFATc1 peptide | inhibition, % at 12.5 µM | 310,000 tested, 0.43% active | AID 504441; in the data active means inhibition above about 50%;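 further: plate controls were vehicle with enzyme for no effect and no enzyme for full effect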
GSK3B inh: human GSK3beta kinase inhibition; P49841; GST-GSK3beta kinase, ADP-Glo luminescence, 60 min; stronger effect = lower value; activity score (negative = inhibition), % at 10 µM; 300,000 tested, 0.038% active; AID 2097;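 active means more than half of replicate wells score below -50%, meaning over 50% inhibition versus plate controls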;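 further: 0% = median DMSO wells and -100% = median GW8510 positive control wells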
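Assay system: GST-fused GSK3beta enzyme, cell-free / Medium: Tris pH 7.5 buffer with MgCl2, DTT, BSA, heparin / Also added: peptide substrate plus 25 µM ATP (final) / Compound: 10 µM single point / Timing: kinase reaction with compound 60 min at room temperature / Detection: ADP-Glo luminescence / Benchmarks: DMSO neutral wells and GW8510 at 20 µM as positive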
STK33 kinase inh: blocks human STK33 kinase activity; purified STK33, MBP phosphorylation, ADP-Glo luminescence; inhibition, % at 10 µM; 320,000 tested, 0.073% active; AID 2661;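 active means inhibition at or above 25%, using the most active replicate where run in duplicate; inactive means inhibition below 25%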
Target sequence (Q9BYT3 whole entry, looked up): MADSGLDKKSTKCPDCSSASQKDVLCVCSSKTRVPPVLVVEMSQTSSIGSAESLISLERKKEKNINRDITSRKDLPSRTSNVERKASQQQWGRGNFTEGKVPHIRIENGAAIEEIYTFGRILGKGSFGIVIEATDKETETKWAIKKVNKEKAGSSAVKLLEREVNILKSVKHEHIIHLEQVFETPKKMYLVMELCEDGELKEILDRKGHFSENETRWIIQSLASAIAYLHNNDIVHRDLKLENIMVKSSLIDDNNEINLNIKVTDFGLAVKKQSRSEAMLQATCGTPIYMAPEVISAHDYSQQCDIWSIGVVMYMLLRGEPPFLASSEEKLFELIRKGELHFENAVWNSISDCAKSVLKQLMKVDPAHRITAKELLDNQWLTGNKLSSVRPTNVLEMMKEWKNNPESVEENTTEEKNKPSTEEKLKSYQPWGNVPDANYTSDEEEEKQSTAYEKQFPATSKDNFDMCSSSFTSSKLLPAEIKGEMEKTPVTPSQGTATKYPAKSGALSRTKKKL
GSK3A inh: inhibitors of human GSK-3 alpha kinase; P49840; ADP-Glo luminescence, 60 min; inhibition, % at 10 µM; 320,000 tested, 0.1% active; AID 2650;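 active means more than half of replicates show inhibition above 20%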;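 further: GST-tagged GSK-3 alpha with peptide substrate and 25 µM ATP; 0% = DMSO neutral wells and 100% = GW8510 positive control wells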
CDK5 p35 inh: blocks human CDK5/p35 kinase activity; Q00535+Q15078; Recombinant CDK5/p35, ADP-Glo luminescence, 60 min; inhibition, % at 10 µM; 330,000 tested, 0.01% active;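 active means highest replicate inhibition of at least 50% and at least 75% of replicates reaching 50%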;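 further: plate controls were DMSO neutral control for no effect and GW8510 at 10 µM for full effect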
Numbers without * were called inactive; · = no result shown.

SMILES	Dyrk1A ADPGlo	GSK3B inh	STK33 kinase inh	GSK3A inh	CDK5 p35 inh
COc1cc(/C=N/Nc2ccc(C(F)(F)F)cn2)ccc1O	28	-37	28*	4	17
Cc1ccc(/C=N/Nc2ncnc3nc[nH]c23)cc1	42	-36	5	41	20
CC(C)(C)C(=O)NC(=S)Nc1sc2c(c1C(N)=O)CCC2	4	-5	2	69*	-2
O=C1NC(=O)c2c(NC(=O)C3CCCO3)cccc21 (centres undefined)	·	-3	1	8	7
CSc1ncc(Cl)c(C(=O)Nc2c(C)cccc2C)n1	1	-2	-1	3	-2
COc1ccc(-c2nn(-c3ccccc3)cc2/C=N/O)cc1	41	-54*	0	46	4
O=C(O)CCC1c2cc3c4cc2OC2Oc5cc6c(cc51)C(CCC(=O)O)c1cc5c7cc1OC(O6)c1cc6cc(c1)Oc1cc(cc(C(=O)O)c1)Oc1cc8cc(c1)C(Oc1cc(c(cc1C5CCC(=O)O)C3CCC(=O)O)OC(O4)c1cc(cc(c1)Oc1cc(cc(C(=O)O)c1)O8)Oc1cc(cc(C(=O)O)c1)Oc1cc(cc2c1)Oc1cc(cc(C(=O)O)c1)O6)O7 (centres undefined)	·	2	30*	-305	·
Cc1cccc(Nc2nc(NCCCN3CCOCC3)nc(N)c2[N+](=O)[O-])c1	·	-74*	5	75*	1
CC(=O)N(CN1C(=O)c2ccccc2C1=O)c1cccc(C)c1	3	1	-1	-1	0
CCc1ccc(CNC(=O)c2ccc(OC)c(OC3CCN(C(C)C)CC3)c2)nc1	1	1	-2	0	-1
Fc1cccc(Nc2nc(-c3ccncc3)nc3ccccc23)c1	2	-75*	-1	0	-1
COc1ccc2nc(NC(=O)CSc3n[nH]c(N)n3)sc2c1	17	-38	15	58*	0
CN(C)Cc1c(O)ccc2c1O/C(=C\C=C\c1ccccc1)C2=O	3	-54*	8	46	3
CSc1ccc(Cn2nnc(C(=O)NCc3ccccc3)c2N)cc1	-3	3	-2	-3	0
Cc1oc2c(Cl)c(Cl)c(O)c(CN(C)C)c2c1C(=O)c1ccc(Cl)cc1	15	7	-1	70*	0
O=C(O)C(=O)Nc1nc(-c2ccc3c(c2)OCCO3)cs1	-6	3	1	6	-3
CC1(c2ccccc2Cl)NC(=O)N(CC(=O)NCCC2=CCCCC2)C1=O (centres undefined)	4	1	0	-4	-1
CCC1=C([N+](=O)[O-])C(c2ccc3c(c2)OCO3)NC(=O)N1 (centres undefined)	5	2	-3	0	-1
CCOc1ccc(-c2cc(CCCC(=O)NCCCOC)no2)cc1	-1	2	28*	0	-1
O=C(NCc1ccco1)c1cc(S(=O)(=O)N2CCCC2)ccc1Cl	-8	1	0	0	-1
CC(=O)n1cc(-c2ccncc2)c2ccccc21	69*	-13	10	23	2
CCN(CC)CCCN1C=C2C(=O)C(C)(OC(=O)C3CCCC3)C(=O)C=C2C=C1c1ccsc1 (centres undefined)	11	-4	1	0	0
C#Cc1ccc(CN2CCC(Oc3ccc(C(=O)NCc4ccccn4)cc3)CC2)cc1	1	2	-2	-2	0
COc1cc(C(=O)Oc2cc(N)n(S(=O)(=O)c3ccc(F)cc3)n2)cc(OC)c1OC	-1	-6	0	0	0
N/C(=N\OC(=O)c1ccc(Cl)cc1Cl)c1ccccn1	8	-11	6	6	8
SMILES	Dyrk1A ADPGlo	GSK3B inh	STK33 kinase inh	GSK3A inh	CDK5 p35 inh
CN(C)S(=O)(=O)c1ccc(=S)[nH]c1	·	-2	0	·	-1
CSc1ccc(CCNC(=O)CCc2nnc3ccc(NCCCN4CCCC4=O)nn23)cc1	6	1	5	1	-7
CCOC(=O)C1=C(C)Nc2ncnn2C1c1c[nH]c2ccccc12 (centres undefined)	-2	-74*	-1	71*	5
Nc1nonc1-n1nnc(C(=O)N/N=C/c2ccccc2F)c1-c1cccs1	36	0	2	64*	10
CCn1c2ccccc2c(=O)c2ccccc21	42	-18	31*	10	4
O=C1N=C(N2CCOCC2)S/C1=C/c1cccs1	25	3	-1	1	1
COc1cc(C(=O)N2CCN(c3ccccn3)CC2)cc(OC)c1OC	27	-42	3	30	89*
CN(C)Cc1c(C(=O)N/N=C/c2ccoc2)nnn1-c1nonc1N	25	-1	1	0	2
C=CCSc1nc2c(C(=O)OCC)nnn2c2ccccc12	0	-3	0	0	0
CCCn1c2ccc(/C(C)=N\O)cc2c2cc(/C(C)=N/O)ccc21	3	-2	44*	1	0
CCC(C)Nc1nc(N)c([N+](=O)[O-])c(NCCO)n1 (centres undefined)	13	-1	1	73*	11
O=C(NS(=O)(=O)Oc1cccc(F)c1)OC[C@@H]1CCCN2CCCCC12 (some centres undefined)	-5	0	3	9	0
O=C(Nc1ccccc1O)c1csc2c1CCCC2	4	2	-2	-1	2
CN1CCN(C2=C(NS(=O)(=O)c3ccccc3)C(=O)c3ccccc3C2=O)CC1	-4	0	2	-1	0
C=CCNc1nc(N)c(C(=O)c2ccc3c(c2)OCO3)s1	3	·	2	79*	15
COc1cccc(C2CC(=O)Nc3n[nH]c(-c4ccccc4)c32)c1OC (centres undefined)	-4	-23	0	61*	1
CC(C)(C)C(=O)c1sc(Nc2ccccc2)nc1N	21	-64*	2	82*	30
Oc1[nH]c2ccccc2c1N=NC(=S)N1CCOCC1	13	0	-3	-4	0
O=c1[nH]c2c(s1)C(c1cccnc1)C1C3CCC(C3)C1S2 (centres undefined)	2	-21	-2	49	-1
O=C(O)c1cc2ccccc2c(N=Nc2cccnc2)c1O	73*	-5	1	0	1
COCCn1c(N)c(N(Cc2ccccc2)C(=O)c2cc(=O)[nH]c3ccccc23)c(=O)[nH]c1=O	3	·	0	-4	-1
Cc1ccc(-c2nn(-c3ccccc3)cc2CO)o1	10	-1	-1	3	1
Cc1cc(C)n(CCC(=O)N=Nc2c(O)[nH]c3ccc(Br)cc23)n1	-3	-16	0	73*	1
c1ccc(Nc2ccnc(Nc3ccccc3)n2)cc1	38	0	36*	14	4
O=C(Nc1nc(-c2ccccc2)c(-c2ccccc2)s1)c1ccc(S(=O)(=O)N2CCCC2)cc1	4	1	0	·	3
CCN(CC)Cc1cc2[nH]c3c4ccc(Cl)cc4ncc3c2cc1OC	·	-52*	·	·	0
O=c1oc2cc(O)ccc2c2c1CCCC2	36	-47	5	56*	2
Oc1ccc(/C=C/c2ccnc3ccccc23)cc1	-4	-3	25*	-2	-2
CCc1nc(N)c(C#N)c(-c2ccc(OC)c(OC)c2)c1C	3	-3	-1	-2	0
CC(=O)N(C)c1ccc(N=Cc2c(O)ccc3ccccc23)cc1	-4	-2	62*	1	1

Assay outcomes deposited in PubChem by Broad Institute.
